What was measured:
Histone deacetylase 1 = Histone deacetylase 1 (Homo sapiens, UniProt Q13547); experiment: Inhibition of recombinant HDAC1 expressed in HEK293 cells; type: cell-based
[1] = target: T1, Protein deacetylase HDAC6 (Homo sapiens, UniProt Q9UBN7); experiment: Inhibition of recombinant HDAC6 expressed in HEK293 cells; type: cell-based
T1 sequence (Q9UBN7 whole entry): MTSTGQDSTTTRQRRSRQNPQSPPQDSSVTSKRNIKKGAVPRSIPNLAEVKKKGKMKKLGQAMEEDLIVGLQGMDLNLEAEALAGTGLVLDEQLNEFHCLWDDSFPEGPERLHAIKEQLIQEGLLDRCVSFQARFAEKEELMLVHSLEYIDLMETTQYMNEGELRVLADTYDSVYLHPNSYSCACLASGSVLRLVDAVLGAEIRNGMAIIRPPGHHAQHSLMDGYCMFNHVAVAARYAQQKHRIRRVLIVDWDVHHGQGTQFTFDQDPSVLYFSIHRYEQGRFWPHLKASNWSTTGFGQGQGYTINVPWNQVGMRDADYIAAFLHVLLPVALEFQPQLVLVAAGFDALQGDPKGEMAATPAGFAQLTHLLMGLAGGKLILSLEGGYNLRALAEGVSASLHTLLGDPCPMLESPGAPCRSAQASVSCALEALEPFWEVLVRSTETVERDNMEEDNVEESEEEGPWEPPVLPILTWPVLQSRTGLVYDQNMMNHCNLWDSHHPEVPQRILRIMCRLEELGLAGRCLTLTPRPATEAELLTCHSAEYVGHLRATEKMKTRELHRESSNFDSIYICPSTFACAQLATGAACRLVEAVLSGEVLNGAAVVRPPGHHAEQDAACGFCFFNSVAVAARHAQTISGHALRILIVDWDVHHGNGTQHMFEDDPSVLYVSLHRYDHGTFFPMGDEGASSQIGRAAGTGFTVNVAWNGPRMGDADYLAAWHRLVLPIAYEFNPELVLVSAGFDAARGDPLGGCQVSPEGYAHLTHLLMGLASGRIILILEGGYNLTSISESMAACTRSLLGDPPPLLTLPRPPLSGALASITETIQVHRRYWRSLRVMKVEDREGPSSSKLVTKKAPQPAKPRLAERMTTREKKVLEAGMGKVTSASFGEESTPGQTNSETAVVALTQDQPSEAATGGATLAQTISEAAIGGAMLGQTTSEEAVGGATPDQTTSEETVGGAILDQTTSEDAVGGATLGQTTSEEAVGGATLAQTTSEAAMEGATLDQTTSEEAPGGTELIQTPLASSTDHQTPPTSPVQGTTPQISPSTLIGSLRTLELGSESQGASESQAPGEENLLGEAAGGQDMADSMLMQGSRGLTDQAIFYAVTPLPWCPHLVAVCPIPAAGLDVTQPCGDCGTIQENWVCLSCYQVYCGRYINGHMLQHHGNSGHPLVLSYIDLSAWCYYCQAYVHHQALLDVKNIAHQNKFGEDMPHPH

Histone deacetylase [2] = experiment: Inhibition of nuclear HDAC isolated from human HeLa cells; type: cell-based
Histone deacetylase [3] = experiment: Inhibition of HDAC in human HeLa cells; type: cell-based
HeLa = experiment: Cytotoxicity against human HeLa cells after 72 hrs by alamar blue assay; type: functional, cell-based
Procedure, shortened: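 HeLa cells were seeded at densities allowing growth through 72 h of compound exposure at 37 °C, 5% CO2. Viability was read by Alamar Blue (resazurin) reduction. Replicate assays were averaged, and IC50 was taken from concentration-effect curves.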

Chain of Histone deacetylase 1 (Q13547 whole entry): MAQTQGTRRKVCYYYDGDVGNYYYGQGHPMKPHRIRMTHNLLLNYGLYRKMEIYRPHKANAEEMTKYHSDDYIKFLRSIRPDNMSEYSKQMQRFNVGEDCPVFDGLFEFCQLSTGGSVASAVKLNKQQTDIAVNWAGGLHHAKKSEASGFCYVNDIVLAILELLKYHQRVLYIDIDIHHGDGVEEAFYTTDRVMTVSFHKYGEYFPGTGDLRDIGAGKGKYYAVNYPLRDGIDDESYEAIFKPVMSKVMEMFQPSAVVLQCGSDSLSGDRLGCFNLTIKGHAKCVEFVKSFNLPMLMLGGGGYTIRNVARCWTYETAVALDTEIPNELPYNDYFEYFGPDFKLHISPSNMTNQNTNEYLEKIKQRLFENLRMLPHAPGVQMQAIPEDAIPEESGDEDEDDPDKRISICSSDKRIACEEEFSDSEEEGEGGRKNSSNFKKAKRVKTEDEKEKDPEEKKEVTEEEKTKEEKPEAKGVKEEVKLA

| Compound | IC50 (Histone deacetylase 1) | IC50 [1] | IC50 (Histone deacetylase [2]) | IC50 (Histone deacetylase [3]) | IC50 (HeLa) |
| --- | --- | --- | --- | --- | --- |
| CCSC(=S)SCC(=O)c1ccc(CNC(C)=O)cc1 | 7120 nM | 346 nM | 0.719 µM | 2.07 µM | 17.9 µM |
| CCSC(=S)SCC(=O)c1ccc(NS(=O)(=O)c2ccc(Cl)cc2)cc1 | 2490 nM | 979 nM | 0.025 µM | 1.74 µM | 10.4 µM |
| CCSC(=S)SCC(=O)c1cccc(NS(=O)(=O)c2ccc(Cl)cc2)c1 | 3460 nM | 1250 nM | 0.048 µM | 9.08 µM | 46.6 µM |
| CCSC(=S)SCC(=O)c1cccc(NC(C)=O)c1 | 2930 nM | 329 nM | 0.506 µM | 3.28 µM | 9.38 µM |
| CCSC(=S)SCC(=O)c1ccc(NC(=O)c2cccnc2)cc1 | 1160 nM | 421 nM | 0.174 µM | 0.865 µM | 5.16 µM |
| COCCSC(=S)SCC(=O)c1ccc(OC)cc1 | 8940 nM | 2130 nM | 0.293 µM | 5.53 µM | 7.88 µM |
| CCSC(=S)SCC(=O)c1ccc(-c2ccc(N)cn2)s1 | 831 nM | 43 nM | 0.083 µM | 1.18 µM | 0.452 µM |
| COc1ccc(C(=O)CSC(=S)SCCNC(C)=O)cc1 | 7510 nM | 1640 nM | 0.467 µM | 3.47 µM | 11.1 µM |
| CCSC(=S)SCC(=O)c1ccc(NS(C)(=O)=O)cc1 | 6110 nM | 1090 nM | 1.26 µM | 8.95 µM | 45.8 µM |
| CCSC(=S)SCC(=O)c1cccc(CNC(C)=O)c1 | 38200 nM | 816 nM | 6.59 µM | 6.82 µM | 11.3 µM |
| CCSC(=S)SCC(=O)c1ccc(CN(C)C(C)=O)cc1 | 946 nM | 256 nM | 0.384 µM | 6.33 µM | 21.5 µM |
| CCSC(=S)SCC(=O)c1ccc(CCNC(C)=O)cc1 | 607 nM | 102 nM | 0.587 µM | 1.48 µM | 12.8 µM |
| CCSC(=S)SCC(=O)c1ccc(C(=O)Nc2ccccc2)s1 | 31600 nM | 245 nM | 0.063 µM | 0.423 µM | 50 µM |
| CCSC(=S)SCC(=O)c1ccc(C(=O)Nc2ccccc2)cc1 | 27900 nM | 521 nM | 0.074 µM | 1.11 µM | 25.8 µM |
| CCSC(=S)SCC(=O)c1ccc(NC(=O)Nc2ccccc2)cc1 | 18800 nM | 606 nM | 0.04 µM | 1.19 µM | 20.2 µM |
| CCSC(=S)SCC(=O)c1cccc(C(=O)Nc2ccccc2)c1 | 1670 nM | 517 nM | 0.124 µM | 1.23 µM | 2.4 µM |
| CCSC(=S)SCC(=O)c1ccc(CC(=O)NCc2ccc(OC)cc2)s1 | 887 nM | 175 nM | 0.026 µM | 0.6 µM | 1.45 µM |
| CCSC(=S)SCC(=O)c1cccc(S(=O)(=O)Nc2cccc(C(N)=O)c2)c1 | 1560 nM | 181 nM | 0.097 µM | 1.15 µM | 7.74 µM |
| COc1ccc(C(=O)CSC(=S)SCCOc2ccccc2)cc1 | 9720 nM | 4570 nM | 0.128 µM | 11.6 µM | 5.46 µM |
| CCSC(=S)SCC(=O)c1ccc(Nc2ncnc3ccccc23)cc1 | 25800 nM | 390 nM | 0.379 µM | 2.99 µM | 2.65 µM |
| CCSC(=S)SCC(=O)c1ccc(OC)cc1 | 4560 nM | 1220 nM | 0.375 µM | 4.67 µM | 1.96 µM |
| CCSC(=S)SCC(=O)c1ccc(NS(=O)(=O)c2ccccc2)cc1 | 1870 nM | 382 nM | 0.042 µM | 0.8 µM | 9.04 µM |
| CCOC(=O)SCC(=O)c1ccc(OC)cc1 | 21200 nM | 5360 nM | 2.81 µM | 9.79 µM | 18.5 µM |
| CCSC(=S)SCC(=O)c1ccc(C(=O)NCc2ccccc2)cc1 | 5780 nM | 830 nM | 0.09 µM | 1.5 µM | 23.9 µM |
| CCSC(=S)SCC(=O)c1ccc(NC(=O)c2cnc3ccccc3c2)cc1 | 980 nM | 119 nM | 0.066 µM | 0.748 µM | 50 µM |
| CCSC(=S)SCC(=O)c1cccc(NS(=O)(=O)c2ccccc2)c1 | 1550 nM | 104 nM | 0.127 µM | 2.78 µM | 11.9 µM |
| CCOC(=S)SCC(=O)c1ccc(OC)cc1 | 1380 nM | 448 nM | 0.811 µM | 4.72 µM | 4.64 µM |

Continued, in another order:

| IC50 (Histone deacetylase 1) | IC50 [1] | IC50 (Histone deacetylase [2]) | IC50 (Histone deacetylase [3]) | Compound | IC50 (HeLa) |
| --- | --- | --- | --- | --- | --- |
| 589 nM | 340 nM | 0.008 µM | 0.299 µM | CCSC(=S)SCC(=O)c1ccc(S(=O)(=O)Nc2ccc(Cl)cc2)cc1 | 6.08 µM |
| 587 nM | 396 nM | 0.015 µM | 0.836 µM | CCSC(=S)SCC(=O)c1ccc(C(=O)NCc2cc(C)cc(C)c2)s1 | 31.3 µM |
| 328 nM | 198 nM | 0.027 µM | 0.5 µM | CCSC(=S)SCC(=O)c1cccc(C(=O)NCCOc2ccccc2)c1 | 10.2 µM |
| 422 nM | 110 nM | 0.123 µM | 3.41 µM | CCCC(=S)SCC(=O)c1ccc(OC)cc1 | 5.71 µM |
| 141 nM | 18 nM | 0.094 µM | 1.12 µM | CCNC(=S)SCC(=O)c1ccc(NC(C)=O)cc1 | 11 µM |
| 523 nM | 301 nM | 0.046 µM | 0.632 µM | CCSC(=S)SCC(=O)c1ccc(CNC(=O)c2ccccc2)cc1 | 12.7 µM |
| 497 nM | 135 nM | 0.049 µM | 1.03 µM | CCSC(=S)SCC(=O)c1ccc(C(=O)N[C@@H](C)c2ccccc2)s1 | 15.8 µM |
| 712 nM | 483 nM | 0.032 µM | 0.964 µM | CCSC(=S)SCC(=O)c1ccc(C(=O)NCCOc2ccccc2)cc1 | 18.2 µM |
| 388 nM | 38 nM | 0.184 µM | 0.646 µM | CCSC(=S)SCC(=O)c1cccc(NC(=O)c2cccnc2)c1 | 7.02 µM |
| 215 nM | 94 nM | 0.195 µM | – | CCNC(=S)SCC(=O)c1ccc(OC)cc1 | 7.8 µM |
| 340 nM | 44 nM | 0.019 µM | 0.411 µM | CCSC(=S)SCC(=O)c1ccc(C(=O)NCc2ccccc2)s1 | 13 µM |
| 227 nM | 245 nM | 0.016 µM | 0.377 µM | CCSC(=S)SCC(=O)c1ccc(S(=O)(=O)Nc2ccc(OC)cc2)cc1 | 4.32 µM |
| 592 nM | 89 nM | 0.036 µM | 0.483 µM | CCSC(=S)SCC(=O)c1cccc(NC(=O)c2cnc3ccccc3c2)c1 | 9.61 µM |
| 368 nM | 132 nM | 0.115 µM | 3.18 µM | CCNC(=O)SCC(=O)c1ccc(OC)cc1 | 13.3 µM |
| 164 nM | 23 nM | 0.087 µM | 1.37 µM | CCCC(=S)SCC(=O)c1ccc(NC(C)=O)cc1 | 6.41 µM |
